Assay outcomes as filed in PubChem.
Many of the other results were omitted from the sample, so hits are more common in it than they were.
ABCG2 inh: blocks JC-1 efflux by human ABCG2 transporter; Q9UNQ0; IgMXP3 cells, flow cytometry; inhibition, % at 6.6 µM; 0.1% of 190,000 active; AID 1325;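 active = inhibition above 80%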;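 also: 0% = DMSO and 100% = nicardipine control wells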
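material = IgMXP3 (ABCG2) plus far-red-tagged CCRF-Adr (ABCB1) cells | amount = 3 million cells/mL, equal mix of both lines | also added = JC-1 transporter substrate | dosing = one concentration, 6.6 µM final | schedule = 10 min at 25 °C | measured by = flow cytometric JC-1 green MFI at 530 nm | read-out basis = percent efflux inhibition, scaled nicardipine 100% to DMSO 0%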
ABCB1 inh: human ABCB1 inhibition, ABCG2 as counter-screen. P08183. CCRF-Adr cells, JC-1 efflux, flow cytometry. inhibition, % at 6.6 µM. 0.067% of 190,000 active; in the data active = inhibition above about 40%;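 also: 0% = vehicle and 100% = reference inhibitor; higher value means more JC-1 retained so stronger ABCB1 efflux block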
Avidin fluor: compound fluoresces at 488/530 nm on avidin beads; fluorescence (KMESF) at 10 µM; compound fluorescence 488/530 nm, flow cytometry; active compounds read high; AID 1775; 0.38% of 220,000 active; in the data active = fluorescence above about 47
Lmaj promast: inhibitors of Leishmania major promastigote growth | Leishmania major promastigotes, resazurin fluorescence viability | inhibition, % at 10 µM | 9% of 200,000 active;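 also: promastigotes grown with compound for 44 hours at 28 °C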
GSH fluor: compound fluoresces at 488/530 nm on GSH beads; GSH beads flow cytometry, compound fluorescence 488/530 nm; active compounds read high; fluorescence (KMESF) at 10 µM; 0.25% of 190,000 active; in the data active = fluorescence above about 89;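 also: glutathione beads carrying GST-tagged Bcl family fusion proteins plus one bare bead set; values are compound well signal with DMSO vehicle wells as background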
PKD1 inh: inhibitors of human PKD1 kinase. inhibition, % (concentration not given with the values). Q15139. 0.056% of 200,000 active. PKD1 kinase fluorescence polarization assay
Starred values were filed as active, the others as inactive; . = no result given. Rule as the data show it, unless noted: active = inhibition above about 50%; inactive = the rest.

SMILES	ABCG2 inh	ABCB1 inh	Avidin fluor	Lmaj promast	GSH fluor	PKD1 inh
CC1CCC(C(C)C)C(OC(=O)Cn2c(-c3ccccc3)[n+](C)c3ccccc32)C1 (stereo not given)	10.1	0.1	1	100.5*	7	10.3
C=CCNC(=O)CC(=O)N/N=C/c1cccs1	0.0	4.2	10	-5.5	19	-2.6
COc1cc(OC)c(-c2nnc3n(CCc4ccccc4)c(=O)c4ccccc4n23)cc1OC	1.3	0.9	16	24.8	20	-0.5
COc1ccc2cc(C(c3nnnn3C(C)(C)C)N3CCc4ccccc4C3)c(=O)[nH]c2c1 (stereo not given)	4.3	1.8	10	98.5*	27	-4.9
O=C(O)c1cc2c(s1)-c1ccccc1OC2	0.5	0.3	35	-4.5	16	-1.3
COc1cc(/C=C/C(=O)c2ccc(NS(=O)(=O)c3ccc(C)cc3)cc2)ccc1OC(F)F	-0.7	-0.4	2	98.5*	6	-6.6
COc1ccccc1N1CCN(Cc2cc(Br)c(O)c3ncccc23)CC1	0.5	0.1	7	100.4*	21	-0.1
CN1CCN(/C=N/C2=C(C#N)C(c3ccccc3)C3=C(CC(C)(C)CC3=O)O2)CC1 (stereo not given)	0.6	0.6	6	75.2*	19	-7.0
CCOC(=O)c1oc2ccccc2c1CN1CCN(C)CC1	2.5	0.2	6	-1.9	15	-5.9
O=C(NNC(=S)NC(=O)c1ccco1)c1ccc(NC(=O)c2ccccc2)cc1	-1.0	-0.6	13	95.6*	63	-0.3
O=C1N=C2SCCN2/C1=C\c1ccccc1Cl	0.5	0.1	8	99.8*	21	-1.2
CC(C)OCCCNC(=O)C1CCN(S(=O)(=O)N2CCCC2)CC1	5.6	0.9	28	-4.2	7	1.2
Cc1ccc(OCCOCCn2ccnc2)c(Br)c1	0.9	0.2	31	91.5*	20	1.9
O=C1NC(c2ccccc2)=C(c2ccc3ccccc3n2)C(c2ccc(F)cc2)N1 (stereo not given)	14.4	1.9	13	37.7	10	-5.0
CSCCC(NC(=O)/C(=C\c1ccc(Cl)cc1)NC(=O)c1ccccc1)C(=O)O (stereo not given)	-3.6	-0.1	9	7.8	15	-4.4
CC(C)(C)CC(C)(C)NC(=S)N1CCN(Cc2ccc3c(c2)OCO3)CC1	-0.5	-0.5	10	82.0*	16	-3.5
O=C(Oc1ccc(N(Cc2cccs2)C2=NS(=O)(=O)c3ccccc32)cc1)c1ccccc1F	9.5	0.4	8	-4.8	43	8.4
Cc1ccc(CN2CCN(C/C(Cl)=C/c3ccccc3)CC2CCO)o1 (stereo not given)	-1.0	0.0	10	78.5*	14	9.5
COc1ccccc1C1CC(c2ccc(NS(C)(=O)=O)cc2)=NN1C(=O)c1ccccc1 (stereo not given)	0.5	0.9	7	77.0*	9	-2.3
CCOC(=O)c1c(-c2ccccc2)csc1NC(=O)c1cc2ccccc2oc1=O	29.0	0.7	9	-4.1	12	0.6
O=C(CC(=O)c1cc(Cl)ccc1O)c1ccccc1	0.0	-0.1	7	99.5*	23	-1.5
CCCCCN(C(=O)CN1CCC(Cc2ccccc2)CC1)c1c(N)n(CCCC)c(=O)[nH]c1=O	3.1	0.9	11	2.2	14	5.8
O=C(CSCc1cccc(Cl)c1)N1CCN(Cc2ccc3c(c2)OCO3)CC1	-0.1	0.2	9	91.1*	49	2.1
CC(C)(C)n1nnnc1C(c1cccc(C#N)c1)N1CCCCCC1 (stereo not given)	1.5	0.2	11	13.8	12	-9.6
COc1ccc(CN2CCCC(C(=O)N(C)Cc3ccccc3)C2)cc1OC (stereo not given)	3.9	0.5	30	85.6*	26	1.5
SMILES	ABCG2 inh	ABCB1 inh	Avidin fluor	Lmaj promast	GSH fluor	PKD1 inh
Cc1nnc(NC(=O)Cn2cnc3c2c(=O)n(C)c(=O)n3C)s1	11.6	-0.1	4	-5.6	31	3.2
COc1ccc(C2CC(=O)Oc3c2c(=O)n(C)c2ccccc32)c(OC)c1OC (stereo not given)	1.0	0.4	16	-4.8	11	8.4
Cc1ccc(S(=O)(=O)NC(=O)c2ccc(-c3ccc(-c4ccccc4)cc3)o2)c(C)c1	-3.2	-0.3	11	-9.4	20	8.2
CCC(Sc1nc2cc(OC)c(OC)cc2c(=O)n1CCc1ccc(OC)c(OC)c1)C(=O)NCCOC (stereo not given)	3.0	1.1	10	79.6*	16	-2.5
N#CC1=C(SCC(N)=O)NC2=C(C(=O)c3ccccc32)C1c1ccc(Cl)cc1 (stereo not given)	-2.1	-0.7	9	10.2	20	-2.5
CC(O)CNCCOc1ccccc1OCc1ccccc1 (stereo not given)	3.4	0.2	8	87.9*	23	8.0
FC(F)(F)c1ccc(-c2noc(CN3CCCN(C4CCCCC4)CC3)n2)cc1	1.9	2.7	9	83.8*	14	8.5
CS(=O)(=O)N1CCC(C(=O)NCCN2CCN(Cc3ccccc3)CC2)CC1	0.6	0.1	5	-4.8	52	-0.1
CNC(=O)c1ccc(N(Cc2ccccc2C)S(C)(=O)=O)cc1	4.6	1.0	27	-6.0	24	-6.8
O=C(NNS(=O)(=O)c1ccc(Cl)cc1)c1cccc(S(=O)(=O)N2CCOCC2)c1	.	.	15	.	.	.
O=C(CC1COc2ccccc2O1)NCc1ccccc1 (stereo not given)	-1.3	-0.8	17	-0.3	20	-1.6
CC(=O)Nc1ccccc1OCC(=O)N(Cc1ccccc1)C(C)C	2.8	0.4	12	-3.7	10	-10.8
CCN(CC)S(=O)(=O)c1cc(NC(=O)c2cc(-c3ccccn3)nc3ccccc23)ccc1C	6.3	3.0	8	53.1*	13	-0.5
COc1ccc2c3c(cccc13)N(C)N=C2C	3.3	0.5	23	99.6*	5	-5.5
CC1CCc2cc(F)ccc2N1S(=O)(=O)c1ccc(Cl)nc1 (stereo not given)	0.6	0.6	14	0.7	20	6.6
Cc1ccc(S(=O)(=O)N2CCOCC2)cc1NC(=O)COC(=O)c1ccc(OCc2c(C)noc2C)cc1	13.7	1.8	14	75.5*	5	6.1
COC(=O)CN(c1cc(Cl)ccc1OC)S(=O)(=O)c1ccc(C)cc1	.	.	7	.	.	.
Cc1c(OCc2ccc(C(=O)O)o2)ccc2c3c(c(=O)oc12)CCC3	1.4	0.2	7	-9.0	34	-1.4
CC1=C/C(=N\NC(=S)Nc2cccnc2)CC(C)(C)C1	6.6	1.3	9	99.4*	13	1.1
Cc1nn(-c2nnc(NC3CCCCC3)nn2)c(C)c1Br	-5.9	-1.3	4	25.6	7	-3.9
CC(C)(C)NC(=O)C(c1ccncc1)N(Cc1ccco1)C(=O)c1ccc(-c2ccccc2)[nH]1 (stereo not given)	7.7	1.6	13	74.2*	13	-0.4
Nc1nc2n(n1)C(c1cccc(Cl)c1)CC(c1ccc(F)cc1)N2 (stereo not given)	1.3	0.2	6	40.4	15	0.5
CCC(OC(=O)c1cc2sccc2n1C)C(=O)NCC1CCCO1 (stereo not given)	2.1	1.1	47*	-3.2	43	6.6
Cc1nn(C(=O)c2ccc([N+](=O)[O-])cc2)c(C)c1Br	.	.	6	.	.	.
CCSc1ncc(/C=N/Nc2ccccc2)n1C	1.2	0.4	13	15.0	31	17.5
O=C(Nc1ccccc1)N(Cc1ccccc1)CC(O)C(F)(F)F (stereo not given)	0.1	-0.1	2	-6.9	27	-4.8
CCCCOc1ccc(C(O)(CC)CCN2CCOCC2)cc1 (stereo not given)	0.3	0.1	.	83.3*	20	-7.9
O=C(c1ccc([N+](=O)[O-])cc1)N1CCN(Cc2ccccc2[N+](=O)[O-])CC1	2.5	1.2	4	-3.3	20	1.5
